Source: ChEMBL document CHEMBL3875209, “Synthesis and biological evaluation of cis-restricted triazole/tetrazole mimics of combretastatin-benzothiazole hybrids as tubulin polymerization inhibitors and apoptosis inducers” (Bioorg Med Chem, 2017)
The source made the active and inactive calls. The rule behind the calls is not given here.

What was measured:
A549 [1] = experiment: Induction of mitochondrial membrane potential loss in human A549 cells assessed as intact mitochondrial membrane at 100 nM after 48 hrs by JC-1 staining based flow cytometry (reference value: 95.9%); type: functional
[2] = Cell cycle arrest in human A549 cells assessed as accumulation at G2/M phase after 48 hrs by propidium iodide staining based flow cytometry; type: functional
In short: (§1)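 A549 cells exposed for 48 h at 50 or 100 nM. Cells harvested, washed in PBS, fixed in ice-cold 70% ethanol and stained with propidium iodide. Phase distribution (G0/G1, S, G2/M) measured by flow cytometry against untreated cells.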

A549 [3] = experiment: Induction of apoptosis in human A549 cells assessed as early apoptotic cells at 100 nM after 48 hrs by Annexin-V FITC/propidium iodide staining based flow cytometry (reference value: 5.2%); type: functional
A549 [4] = experiment: Induction of apoptosis in human A549 cells assessed as early apoptotic cells at 50 nM after 48 hrs by Annexin-V FITC/propidium iodide staining based flow cytometry (reference value: 5.2%); type: functional
A549 [5] = experiment: Induction of mitochondrial membrane potential loss in human A549 cells assessed as intact mitochondrial membrane at 50 nM after 48 hrs by JC-1 staining based flow cytometry (reference value: 95.9%); type: functional
[6] = Antiproliferative activity against human A549 cells after 48 hrs by MTT assay; type: functional, cell-based; conditions: A549, 48 h
In short: (§2)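 MTT assay. Cells seeded in DMEM with 10% FBS and left 24 h at 37 °C in CO2 before compound treatment for 48 h. MTT (5 mg/mL stock) added for 4 h, formazan dissolved in DMSO, absorbance read at 570 nm. IC50 taken as the mean of three independent experiments.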

[7] = Cell cycle arrest in human A549 cells assessed as accumulation at G2/M phase at 100 nM after 48 hrs by propidium iodide staining based flow cytometry; type: functional; in short: as §1
A549 [8] = experiment: Induction of apoptosis in human A549 cells assessed as live cells at 50 nM after 48 hrs by Annexin-V FITC/propidium iodide staining based flow cytometry (reference value: 94.2%); type: functional
A549 [9] = experiment: Induction of apoptosis in human A549 cells assessed as late apoptotic cells at 100 nM after 48 hrs by Annexin-V FITC/propidium iodide staining based flow cytometry (reference value: 0.6%); type: functional
A549 [10] = experiment: Induction of ROS generation in human A549 cells at 100 nM after 48 hrs by DCFDA staining based flow cytometry (reference value: 4.4%); type: functional
[11] = Cell cycle arrest in human A549 cells assessed as accumulation at G0/G1 phase at 100 nM after 48 hrs by propidium iodide staining based flow cytometry (reference value: 78.5%); type: functional; in short: as §1
Homo sapiens = organism: Homo sapiens; experiment: Inhibition of colchicine binding to tubulin (unknown origin) at 5 to 20 uM after 60 mins by fluorescence assay
In short: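 Tubulin (3 µM) incubated with compound at 5–20 µM, with and without colchicine (3 µM), in 30 mM Tris for 60 min at 37 °C. Fluorescence read at ex 350/em 435 nm. Tris blank and the colchicine-free signal were subtracted, and values normalized to DMSO. CA-4 and vinblastine served as controls.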

A549 [12] = experiment: Induction of mitochondrial membrane potential loss in human A549 cells at 50 nM after 48 hrs by JC-1 staining based flow cytometry (reference value: 3.8%); type: functional
[13] = Depolarization of mitochondrial membrane potential in human A549 cells after 48 hrs by JC-1 staining based flow cytometry; type: functional, cell-based
[14] = Antiproliferative activity against human MCF7 cells after 48 hrs by MTT assay; type: functional, cell-based; conditions: MCF7, 48 h; in short: as §2
[15] = Antiproliferative activity against human HeLa cells after 48 hrs by MTT assay; type: functional, cell-based; in short: as §2
A549 [16] = experiment: Induction of mitochondrial membrane potential loss in human A549 cells at 100 nM after 48 hrs by JC-1 staining based flow cytometry (reference value: 3.8%); type: functional
[17] = Cell cycle arrest in human A549 cells assessed as accumulation at S phase at 50 nM after 48 hrs by propidium iodide staining based flow cytometry (reference value: 9.4%); type: functional; in short: as §1
A549 [18] = experiment: Induction of ROS generation in human A549 cells at 50 nM after 48 hrs by DCFDA staining based flow cytometry (reference value: 4.4%); type: functional
[19] = Antiproliferative activity against human DU145 cells after 48 hrs by MTT assay; type: functional, cell-based; conditions: DU-145, 48 h; in short: as §2
Sus scrofa = organism: Sus scrofa; experiment: Inhibition of porcine brain tubulin polymerization at 3 uM in presence of GTP by fluorescence assay relative to control
In short: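 Fluorescence-reporter tubulin polymerization kit: PEM buffer with […], compound at 3 µM final, CA-4 as positive control. Fluorescence followed at ex 360/em 420 nm for 1 h at 37 °C. Mean ± SD of two experiments run in triplicate.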

A549 [20] = experiment: Induction of apoptosis in human A549 cells assessed as necrotic cells at 100 nM after 48 hrs by Annexin-V FITC/propidium iodide staining based flow cytometry (reference value: 0.1%); type: functional
A549 [21] = experiment: Inhibition of alpha-tubulin polymerization in human A549 cells assessed as increase in soluble tubulin fraction at 1 uM after 48 hrs by Western blot method; type: cell-based
In short: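 A549 cells (1 × 10⁵/well) treated at 1 µM for 48 h alongside DMSO, CA-4 and paclitaxel controls. Soluble fraction released with warm Pipes-KOH pH 6.8/Triton lysis buffer (3 min, 30 °C); insoluble fraction taken in Laemmli buffer. Both fractions blotted on SDS-10% PAGE with anti-α-tubulin and ECL detection.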

A549 [22] = experiment: Inhibition of alpha-tubulin polymerization in human A549 cells assessed as disruption of microtubule organization at 50 nM after 48 hrs by FITC/DAPI staining based immunofluorescence microscopic assay; type: cell-based
In short: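 A549 cells on coverslips treated at 50 nM for 48 h. Fixed in 3.5% formaldehyde/PBS, permeabilized with Triton X-100/Tween-20, blocked in 2% BSA. Anti-tubulin primary (1:200, 4 h) and FITC anti-mouse secondary (1:500, 1 h), DAPI mounting, confocal imaging.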

A549 [23] = experiment: Induction of apoptosis in human A549 cells assessed as increase in caspase-3 expression at 50 nM after 48 hrs by Western blot method; type: functional, cell-based
In short: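 Caspase-3 western blot of A549 lysates after 48 h at 50 nM. Proteins extracted in RIPA buffer, 50 µg per lane on 10% SDS-PAGE, transferred to PVDF and blocked with BSA. Primary antibody incubated 24 h, HRP secondary 1 h, chemiluminescent detection, with β-actin as loading control.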

[24] = Cell cycle arrest in human A549 cells assessed as accumulation at G2/M phase at 50 nM after 48 hrs by propidium iodide staining based flow cytometry (reference value: 12.1%); type: functional; in short: as §1
A549 [25] = experiment: Induction of apoptosis in human A549 cells assessed as live cells at 100 nM after 48 hrs by Annexin-V FITC/propidium iodide staining based flow cytometry (reference value: 94.2%); type: functional
A549 [26] = experiment: Induction of apoptosis in human A549 cells assessed as nuclei condensation at 50 nM after 48 hrs by Hoechst 33258 staining based fluorescence microscopic analysis; type: functional, cell-based
In short: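 A549 cells (5 × 10⁴/well) allowed to adhere 48 h, then treated at 50 nM for 48 h at 37 °C. Fixed in 4% paraformaldehyde at 4 °C for 10 min and stained with Hoechst 33258 (5 µg/mL) for 30 min at room temperature. Nuclear condensation scored by fluorescence microscopy (ex 350/em 460 nm, 10X).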

[27] = Cell cycle arrest in human A549 cells assessed as accumulation at S phase at 100 nM after 48 hrs by propidium iodide staining based flow cytometry (reference value: 9.4%); type: functional; in short: as §1
A549 [28] = experiment: Induction of apoptosis in human A549 cells after 48 hrs by Annexin-V FITC/propidium iodide staining based flow cytometry; type: functional, cell-based
A549 [29] = experiment: Induction of apoptosis in human A549 cells assessed as necrotic cells at 50 nM after 48 hrs by Annexin-V FITC/propidium iodide staining based flow cytometry (reference value: 0.1%); type: functional
[30] = Cell cycle arrest in human A549 cells assessed as accumulation at G0/G1 phase at 50 nM after 48 hrs by propidium iodide staining based flow cytometry (reference value: 78.5%); type: functional; in short: as §1
[31] = Inhibition of porcine brain tubulin polymerization in presence of GTP by fluorescence assay; set-up: species or system Sus scrofa
In short: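 Tubulin polymerization IC50: compounds preincubated with tubulin at 0.5, 1, 2, 3 and 5 µM. Reactions in PEM buffer with […], polymerization followed by reporter fluorescence at ex 360/em 420 nm, with CA-4 as reference.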

[32] = Antiproliferative activity against human HepG2 cells after 48 hrs by MTT assay; type: functional, cell-based; conditions: HepG2, 48 h; in short: as §2
A549 [33] = experiment: Induction of apoptosis in human A549 cells assessed as late apoptotic cells at 50 nM after 48 hrs by Annexin-V FITC/propidium iodide staining based flow cytometry (reference value: 0.6%); type: functional

COc1cc(-c2nncn2-c2ccc(-c3nc4ccc(F)cc4s3)cc2C)cc(OC)c1OC
Activity (A549 [1]): 74.4%
Activity [2]: Dose-dependent effect
Activity (A549 [3]): 27.2%
Activity (A549 [4]): 15.1%
Activity (A549 [5]): 85.2%
IC50 [6]: 48 nM
Activity [7]: 65.5%
Activity (A549 [8]): 78.3%
Activity (A549 [9]): 8.2%
Activity (A549 [10]): 20.9%
Activity [11]: 19.8%
inhibition (Homo sapiens): Active
Activity (A549 [12]): 12.8%
Activity [13]: Dose-dependent effect
IC50 [14]: 1410 nM
IC50 [15]: 150 nM
Activity (A549 [16]): 22.2%
Activity [17]: 14.7%
Activity (A549 [18]): 10.4%
IC50 [19]: 280 nM
inhibition (Sus scrofa): 74.4%
Activity (A549 [20]): 0.7%
inhibition (A549 [21]): Active
inhibition (A549 [22]): Active
Activity (A549 [23]): Active
Activity [24]: 25.1%
Activity (A549 [25]): 63.9%
Activity (A549 [26]): Active
Activity [27]: 15.4%
Activity (A549 [28]): Dose-dependent effect
Activity (A549 [29]): 0.8%
Activity [30]: 60.6%
IC50 [31]: 1000 nM
IC50 [32]: 300 nM
Activity (A549 [33]): 5.8%

COc1ccc2nc(-c3ccc(-n4cnnc4-c4cc(OC)c(OC)c(OC)c4)c(C)c3)sc2c1
Activity (A549 [1]): 80.5%
Activity [2]: Dose-dependent effect
Activity (A549 [3]): 23.7%
Activity (A549 [4]): 13.5%
Activity (A549 [5]): 87.2%
IC50 [6]: 54 nM
Activity [7]: 59.5%
Activity (A549 [8]): 77.3%
Activity (A549 [9]): 9.2%
Activity (A549 [10]): 12.3%
Activity [11]: 21.5%
inhibition (Homo sapiens): Active
Activity (A549 [12]): 11%
Activity [13]: Dose-dependent effect
IC50 [14]: 1130 nM
IC50 [15]: 160 nM
Activity (A549 [16]): 16.9%
Activity [17]: 10.6%
Activity (A549 [18]): 6.8%
IC50 [19]: 480 nM
inhibition (Sus scrofa): 72.9%
Activity (A549 [20]): 1.1%
inhibition (A549 [21]): Active
inhibition (A549 [22]): Active
Activity (A549 [23]): Active
Activity [24]: 25.9%
Activity (A549 [25]): 66%
Activity (A549 [26]): Active
Activity [27]: 17.6%
Activity (A549 [28]): Dose-dependent effect
Activity (A549 [29]): 1.1%
Activity [30]: 63.7%
IC50 [31]: 1670 nM
IC50 [32]: 670 nM
Activity (A549 [33]): 8.1%

COc1ccc(/C=C\c2cc(OC)c(OC)c(OC)c2)cc1O [COMBRETASTATIN A4]
Activity (A549 [1]): 74.9%
Activity (A549 [3]): 24.2%
IC50 [6]: 58 nM
Activity (A549 [9]): 13.3%
Activity (A549 [10]): 18%
Activity [11]: 26.1%
inhibition (Homo sapiens): Active
IC50 [14]: 43 nM
IC50 [15]: 5 nM
Activity (A549 [16]): 21.8%
Activity [17]: 12.6%
IC50 [19]: 69 nM
inhibition (Sus scrofa): 73.2%
Activity (A549 [20]): 1.7%
inhibition (A549 [21]): Active
inhibition (A549 [22]): Active
Activity [24]: 31.3%
Activity (A549 [25]): 60.8%
Activity (A549 [26]): Active
Activity [27]: 15.9%
IC50 [31]: 1600 nM
IC50 [32]: 9 nM
